Series [1] has as its system Staphylococcus epidermidis. The experiment in a line: Antibiofilm activity against Staphylococcus epidermidis ATCC 12228 incubated for 24 hrs by crystal violet-staining based assay. It counts as functional. In a few lines:
(§1)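 Biofilm prevention: 0.5 McFarland inoculum (2.5 µL) in 100 µL TSB with 2% w/v glucose, compound present from the start over 100–0.1 µg/mL, 37 °C 24 h. Washed with PBS, stained 0.1% w/v crystal violet 30 min, eluted with 33% v/v acetic acid, read at 570 nm. BIC50 (50% inhibition versus untreated control) derived by linear regression; triplicate, repeated at least twice.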

The subject of series [2] is Staphylococcus aureus. As to the kind of experiment: Antimicrobial activity against Staphylococcus aureus ATCC 25923 assessed as growth inhibition of planktonic forms incubated for 24 hrs. Type of series: organism-based. To be noted: in vitro. The procedure, abridged:
(§2)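 Broth microdilution in tryptic soy broth. Two-fold series 100 to 0.75 μg/mL made from a 1 mg/mL stock in 0.9% NaCl. Inoculum ~10⁶ cfu/mL taken from a 24 h culture, 37 °C 24 h.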

Series [3] deals with Pseudomonas aeruginosa. As to the kind of experiment: Antibiofilm activity against Pseudomonas aeruginosa ATCC 15442 incubated for 24 hrs by crystal violet-staining based assay. It counts as functional. In a few lines:
as §1

Series [4] relates to Pseudomonas aeruginosa. The experiment in a line: Antimicrobial activity against Pseudomonas aeruginosa ATCC 15442 assessed as growth inhibition of planktonic forms incubated for 24 hrs. Conditions: in vitro. Type of series: organism-based. In a few lines: as §2
Series [5] concerns Staphylococcus aureus. As to the kind of experiment: Antimicrobial activity against Staphylococcus aureus ATCC 6538 assessed as growth inhibition of planktonic forms incubated for 24 hrs. Conditions: in vitro. Type of series: organism-based. In a few lines: as §2
The test system of series [6] is Staphylococcus aureus. The experiment in a line: Antibiofilm activity against Staphylococcus aureus ATCC 6538 incubated for 24 hrs by crystal violet-staining based assay. Type of series: functional. The procedure, abridged:
as §1

The subject of series [7] is Escherichia coli. As to the kind of experiment: Antibiofilm activity against Escherichia coli ATCC 25922 incubated for 24 hrs by crystal violet-staining based assay. Type of series: functional. The procedure, abridged: as §1
In series [8] the test system is Staphylococcus epidermidis. As to the kind of experiment: Antimicrobial activity against Staphylococcus epidermidis ATCC 12228 assessed as growth inhibition of planktonic forms incubated for 24 hrs. It counts as organism-based. To be noted: in vitro. In a few lines:
as §2

The test system of series [9] is Staphylococcus aureus. As to the kind of experiment: Antibiofilm activity against Staphylococcus aureus ATCC 25923 incubated for 24 hrs by crystal violet-staining based assay. Type of series: functional. In a few lines: as §1
Series [10] deals with Escherichia coli. As to the kind of experiment: Antimicrobial activity against Escherichia coli ATCC 25922 assessed as growth inhibition of planktonic forms incubated for 24 hrs. Type of series: organism-based. Conditions: in vitro. The procedure, abridged: as §2
Series [11] concerns Escherichia coli. As to the kind of experiment: Antibiofilm activity against Escherichia coli ATCC 25922 assessed as inhibition of biofilm formation at 100 ug/ml incubated for 24 hrs by crystal violet-staining based assay. Conditions: ATCC 25922, 24 h. Type of series: functional.
The subject of series [12] is Pseudomonas aeruginosa. The experiment in a line: Antibiofilm activity against Pseudomonas aeruginosa ATCC 15442 assessed as inhibition of biofilm formation at 100 ug/ml incubated for 24 hrs by crystal violet-staining based assay. Type of series: functional. Conditions: ATCC 15442, 24 h.

Active and inactive are the calls of the source. No cut-off for these calls is given here. Some results are limits rather than exact numbers.

Turning to `Br.Cn1cc(-c2nn3cc(-c4ccc(F)cc4)nc3s2)c2cc(Br)ccc21`, the MBIC50 entry (in series [1]; with Pseudomonas aeruginosa [3]; in the series with Staphylococcus aureus [6]; in the series with Escherichia coli [7]; with Staphylococcus aureus [9]) was “inactive” throughout. The MIC (in the series on Staphylococcus aureus [2]; in the series with Pseudomonas aeruginosa [4]; with Staphylococcus aureus [5]; in series [8]; with Escherichia coli [10]) was greater than 100 µg/mL throughout.

What is called inhibition is the drop in the measured response relative to a control, in per cent. Consider `Br.Cn1cc(-c2nn3cc(-c4ccc([N+](=O)[O-])cc4)nc3s2)c2cc(Br)ccc21`, for which the MBIC50 in series [1] turned out to be 71.7 µM; with Pseudomonas aeruginosa [3] it was 38.6 µM; in the series on Staphylococcus aureus [6], 3.1 µM; with Escherichia coli [7], 19.6 µM; in the series with Staphylococcus aureus [9], 20.9 µM. Moreover, the inhibition result (in [1]; in the series on Pseudomonas aeruginosa [3]; in the series with Staphylococcus aureus [6]; with Escherichia coli [7]; in the series with Staphylococcus aureus [9]) was “Dose-dependent effect” in each case. The MIC (with Staphylococcus aureus [2]; with Pseudomonas aeruginosa [4]; in the series with Staphylococcus aureus [5]; in [8]; in the series with Escherichia coli [10]) was greater than 100 µg/mL in each case.

Take `Br.Fc1ccc(-c2cn3nc(-c4c[nH]c5ccc(Br)cc45)sc3n2)cc1`: the MBIC50 entry (in series [1]; in the series with Pseudomonas aeruginosa [3]; in the series with Staphylococcus aureus [6]; in the series on Escherichia coli [7]; with Staphylococcus aureus [9]) was “inactive” in each case. For the same compound, the MIC (in the series with Staphylococcus aureus [2]; in the series on Pseudomonas aeruginosa [4]; in the series on Staphylococcus aureus [5]; in series [8]; with Escherichia coli [10]) was greater than 100 µg/mL throughout.

Turning to `Br.Brc1ccc2[nH]cc(-c3nn4cc(-c5ccccc5)nc4s3)c2c1`, the MBIC50 entry (in [1]; in the series on Pseudomonas aeruginosa [3]; in the series with Staphylococcus aureus [6]; in the series on Escherichia coli [7]; with Staphylococcus aureus [9]) was “inactive” throughout. The MIC (with Staphylococcus aureus [2]; in the series with Pseudomonas aeruginosa [4]; in the series on Staphylococcus aureus [5]; in [8]; with Escherichia coli [10]) was greater than 100 µg/mL in each case.

With `Br.Clc1ccc2[nH]cc(-c3nn4cc(-c5ccccc5)nc4s3)c2c1`, the MBIC50 entry (in [1]; in the series on Pseudomonas aeruginosa [3]; in the series with Staphylococcus aureus [6]; with Escherichia coli [7]; in the series on Staphylococcus aureus [9]) was “inactive” each time. Further, the MIC (in the series with Staphylococcus aureus [2]; in the series on Pseudomonas aeruginosa [4]; with Staphylococcus aureus [5]; in series [8]; in the series with Escherichia coli [10]) was greater than 100 µg/mL throughout.

Regarding `Br.COc1cccc(-c2cn3nc(-c4c[nH]c5ccccc45)sc3n2)c1`, the MBIC50 in series [1] was 33.4 µM; in the series with Pseudomonas aeruginosa [3], 80.2 µM; in the series on Staphylococcus aureus [6], 37 µM; with Escherichia coli [7], 69.7 µM; in the series on Staphylococcus aureus [9], 80.2 µM. Further, the inhibition result (in series [1]; in the series on Pseudomonas aeruginosa [3]; with Staphylococcus aureus [6]; in the series with Escherichia coli [7]; in the series on Staphylococcus aureus [9]) was “Dose-dependent effect” in each case. Moreover, the MIC (with Staphylococcus aureus [2]; in the series with Pseudomonas aeruginosa [4]; with Staphylococcus aureus [5]; in series [8]; with Escherichia coli [10]) was greater than 100 µg/mL in each case.

As to `FC(F)(F)c1ccc(-c2cn3nc(-c4c[nH]c5ccc(Br)cc45)sc3n2)cc1`, the MBIC50 in [1] came out at 19.2 µM; in the series on Staphylococcus aureus [6] it was 13.3 µM; with Staphylococcus aureus [9], 16.8 µM. Also, the inhibition entry (in series [1]; in the series on Staphylococcus aureus [6]; with Staphylococcus aureus [9]) was “Dose-dependent effect” in each case. In addition, the MIC (in the series with Staphylococcus aureus [2]; in the series with Pseudomonas aeruginosa [4]; in the series on Staphylococcus aureus [5]; in [8]; with Escherichia coli [10]) was greater than 100 µg/mL throughout. Besides, the inhibition at 100 µg/mL in the series with Escherichia coli [11] and with Pseudomonas aeruginosa [12] was less than 15% throughout.

As for `Br.Cn1cc(-c2nn3cc(-c4ccc(F)cc4)nc3s2)c2ccccc21`, the MBIC50 in [1] turned out to be 68.9 µM; with Staphylococcus aureus [6], 17.9 µM; in the series on Staphylococcus aureus [9], 8.6 µM. In addition, the inhibition result (in series [1]; in the series with Staphylococcus aureus [6]; with Staphylococcus aureus [9]) was “Dose-dependent effect” in each case. In addition, the MIC (in the series with Staphylococcus aureus [2]; in the series with Pseudomonas aeruginosa [4]; with Staphylococcus aureus [5]; in series [8]; in the series with Escherichia coli [10]) was greater than 100 µg/mL throughout. Moreover, the inhibition at 100 µg/mL in the series with Escherichia coli [11] and in the series on Pseudomonas aeruginosa [12] was less than 15% in each case.

On to `COc1ccc(OC)c(-c2cn3nc(-c4cn(C)c5ccc(Cl)cc45)sc3n2)c1`, for which the MBIC50 in series [1] was determined as 8.1 µM; with Staphylococcus aureus [6], 69.4 µM; in the series with Staphylococcus aureus [9] it was 163 µM. Besides, the inhibition entry (in [1]; in the series on Staphylococcus aureus [6]; in the series with Staphylococcus aureus [9]) was “Dose-dependent effect” in each case. Further, the MIC (in the series on Staphylococcus aureus [2]; with Pseudomonas aeruginosa [4]; in the series on Staphylococcus aureus [5]; in series [8]; with Escherichia coli [10]) was greater than 100 µg/mL each time. Besides, the inhibition at 100 µg/mL with Escherichia coli [11] and in the series with Pseudomonas aeruginosa [12] was less than 15% in each case.

Regarding `Br.Fc1ccc(-c2cn3nc(-c4c[nH]c5ccc(Cl)cc45)sc3n2)cc1`, the MBIC50 in [1] worked out at 100.7 µM; with Staphylococcus aureus [6], 24.2 µM; with Staphylococcus aureus [9] it was 51.3 µM. The inhibition result (in series [1]; with Staphylococcus aureus [6]; in the series with Staphylococcus aureus [9]) was “Dose-dependent effect” in each case. The MIC (in the series with Staphylococcus aureus [2]; with Pseudomonas aeruginosa [4]; with Staphylococcus aureus [5]; in series [8]; in the series with Escherichia coli [10]) was greater than 100 µg/mL in each case. In addition, the inhibition at 100 µg/mL in the series with Escherichia coli [11] and in the series on Pseudomonas aeruginosa [12] was less than 15% each time.

`Br.c1ccc(-c2cn3nc(-c4c[nH]c5ccccc45)sc3n2)cc1`: the MBIC50 in [1] was 59.1 µM; in the series with Staphylococcus aureus [6], 46.5 µM; in the series on Staphylococcus aureus [9], 35.9 µM. Moreover, the inhibition entry (in [1]; with Staphylococcus aureus [6]; in the series with Staphylococcus aureus [9]) was “Dose-dependent effect” in each case. The MIC (with Staphylococcus aureus [2]; with Pseudomonas aeruginosa [4]; in the series with Staphylococcus aureus [5]; in series [8]; with Escherichia coli [10]) was greater than 100 µg/mL each time. The inhibition at 100 µg/mL in the series on Escherichia coli [11] and with Pseudomonas aeruginosa [12] was less than 15% each time.

The record behind these values is ChEMBL document CHEMBL4339190, “2,6-Disubstituted imidazo[2,1-b][1,3,4]thiadiazole derivatives as potent staphylococcal biofilm inhibitors” (Eur J Med Chem, 2019).
